Data taken from PubChem BioAssay.
Active and inactive are the calls of the source.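 The calls were made as follows, unless noted: active = a full or partial loss of lipid-probe fluorescence in the fish gall bladder, intestine or both, judged by eye; inactive = no fluorescence loss, or compound toxic to the fish.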

Assays:
[1] = inhibitors of TNFa-induced NFkB p65 translocation, primary screen, imaging, HUVEC, MLSMR starter and 10KST1 sets (AID 438;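 active = inhibition above 20% together with a positive visual image hit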;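 also: compound added about 3h40 before a 20 min TNFalpha stimulation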;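 as to inhibition: signal is the nuclear over cytoplasmic p65 intensity ratio per well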); conditions: HUVEC TNFa-induced p65 nuclear translocation; cell count: measured here: nuclei count (cytotoxicity indicator), at 2.08 µM; inhibition: at 2 µM, stronger effect = higher value, 0% TNFa-plus-vehicle, 100% no-TNFa wells
[2] = endothelial E-selectin expression blockers – imaging, HUVEC, immunofluorescence, MLSMR starter and 10KST1 sets, primary screen (AID 487;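 active = visually confirmed hit in the image check and inhibition above 20%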;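 as to inhibition: signal is fraction of cell area covered by stained E-selectin grains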;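 as to nuclei count: 100% = median nuclei count of all wells on the same plate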); conditions: HUVEC TNFalpha-induced E-selectin immunofluorescence imaging, at 2 µM; inhibition: stronger effect = higher value; nuclei count: measured here: cell number, toxicity
[3] = Primary imaging screen for DUSP6 inhibitors that restore phospho-Erk in transfected HeLa cells, chemical complementation (AID 609;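 active = compounds giving at least 50% inhibition in the cell-based MKP-3 phosphatase rescue imaging test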;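 as to inhibition: phospho-Erk level distribution per well compared with pooled transfected vehicle control wells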); conditions: HeLa MKP-3 transfected, phospho-Erk imaging KS statistic, at 10 µM, cells stimulated with TPA for 15 min
[4] = biological target: Dual specificity protein phosphatase 6 (Homo sapiens) (UniProt Q16828); experiment: as above; conditions: HeLa MKP-3 transfected, phospho-Erk imaging KS statistic; at 10 µM; stronger effect = higher value; cells stimulated with TPA for 15 min
[5] = biological target: Voltage-gated potassium channel subunit beta-2 (Rattus norvegicus) (UniProt P62483); experiment: inhibitors of rat Kvbeta2 reductase activity – biochemical, NADPH fluorescence, primary screen (AID 622;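 active = fluorescence slope higher than the sample average by over 3 SD, cut at about -0.22 in these data, passing the limit was not always enough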;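 also: slope of raw intensity against log time taken from 70 to 1610 s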); conditions: recombinant KvBeta, 4-cyanobenzaldehyde reduction, at 10 µM, stronger effect = higher value
[6] = biological target: Voltage-gated potassium channel subunit beta-2 (Rattus norvegicus) (UniProt P62483); experiment: enhancers of rat Kvbeta2 NADPH turnover – biochemical, NADPH fluorescence, primary screen (AID 623;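 active = NADPH fluorescence slope more negative than the mean of all samples by about 3 SD, 99.7% confidence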;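 also: fluorescence intensity change per second fitted from 20 to 320 s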); conditions: Recombinant KvBeta, NADPH fluorescence decrease slope, 10 min; at 10 µM; stronger effect = lower value
[7] = biological target: Alpha-2C adrenergic receptor (Homo sapiens) (UniProt P18825); experiment: compounds altering alpha2C-coupled GIRK flux – cell-based, HEK293 alpha2C/GIRK1/2, thallium flux, primary screen (AID 624;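 active = fluorescence slope after compound addition differing from the mean of all screened samples at 99.7% confidence, in either direction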;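 also: slope of fluorescence ratio to pre-addition baseline per second over 15 to 24 s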); conditions: thallium flux BTC fluorescence, at 10 µM, actives lie on both sides
[8] = inhibitors of larval lipid processing in zebrafish, primary screen, whole organism, PED6 fluorescence, gall bladder and intestine (AID 686); conditions: Zebrafish larvae PED6 lipid processing, fluorescence scoring; screened at 20 µM (by protocol);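 also: larvae 5 to 7 days old with five fish per well; signal comes from phospholipase A2 cleavage of quenched PED6 carried via bile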
Summary of the method: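 Incubation: overnight exposure of larvae to compound plus PED6 / Test system: live zebrafish larvae aged 5-7 days, whole organism / Amount: 5 larvae per well / Read-out basis: visual per-well fluorescence inhibition score / Signal: visual fluorescence microscopy scoring of gall bladder, gut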

[9] = loss of swimming-algae plug formation – whole organism, Chlamydomonas reinhardtii, WT vs cilia-less mutant, absorbance, 96-well, primary screen (AID 463189;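 active = inhibition at or above 50% relative to wild type and mutant plate controls; inactive = inhibition below 50%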;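 also: 0% = wild type cc124 cells in DMSO and 100% = ciliumless bld1 mutant cells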); conditions: Chlamydomonas reinhardtii gravitaxis, OD600 absorbance, 2 days; at 10 µM; stronger effect = higher value
[10] = measured here: cell density z-score
[11] = measured here: nuclear c-Myc green intensity z-score
[12] = measured here: nuclear pErk red intensity z-score, stronger effect = higher value

Voltage-gated potassium channel subunit beta-2 (Rattus norvegicus), sequence (P62483 whole entry, looked up): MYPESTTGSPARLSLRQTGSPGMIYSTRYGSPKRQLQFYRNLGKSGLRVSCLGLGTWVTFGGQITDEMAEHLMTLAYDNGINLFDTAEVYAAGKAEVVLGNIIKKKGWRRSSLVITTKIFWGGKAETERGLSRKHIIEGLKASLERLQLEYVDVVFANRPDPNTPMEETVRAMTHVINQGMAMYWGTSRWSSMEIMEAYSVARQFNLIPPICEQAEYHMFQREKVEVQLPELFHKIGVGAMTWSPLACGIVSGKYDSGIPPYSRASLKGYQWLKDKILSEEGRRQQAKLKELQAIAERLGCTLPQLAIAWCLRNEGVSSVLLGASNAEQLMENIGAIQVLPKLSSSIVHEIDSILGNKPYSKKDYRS
Dual specificity protein phosphatase 6 (Homo sapiens), sequence (Q16828 whole entry, looked up): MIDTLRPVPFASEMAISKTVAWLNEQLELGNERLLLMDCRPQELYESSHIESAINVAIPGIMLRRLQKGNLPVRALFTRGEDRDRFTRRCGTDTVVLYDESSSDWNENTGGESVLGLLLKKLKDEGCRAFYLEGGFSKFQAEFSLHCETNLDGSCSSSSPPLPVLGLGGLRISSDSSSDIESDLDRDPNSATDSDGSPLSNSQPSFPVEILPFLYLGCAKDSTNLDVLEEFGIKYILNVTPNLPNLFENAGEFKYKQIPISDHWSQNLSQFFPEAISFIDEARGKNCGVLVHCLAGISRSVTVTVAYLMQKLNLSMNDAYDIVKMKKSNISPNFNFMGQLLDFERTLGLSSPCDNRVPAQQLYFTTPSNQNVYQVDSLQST
Alpha-2C adrenergic receptor (Homo sapiens), sequence (P18825 whole entry, looked up): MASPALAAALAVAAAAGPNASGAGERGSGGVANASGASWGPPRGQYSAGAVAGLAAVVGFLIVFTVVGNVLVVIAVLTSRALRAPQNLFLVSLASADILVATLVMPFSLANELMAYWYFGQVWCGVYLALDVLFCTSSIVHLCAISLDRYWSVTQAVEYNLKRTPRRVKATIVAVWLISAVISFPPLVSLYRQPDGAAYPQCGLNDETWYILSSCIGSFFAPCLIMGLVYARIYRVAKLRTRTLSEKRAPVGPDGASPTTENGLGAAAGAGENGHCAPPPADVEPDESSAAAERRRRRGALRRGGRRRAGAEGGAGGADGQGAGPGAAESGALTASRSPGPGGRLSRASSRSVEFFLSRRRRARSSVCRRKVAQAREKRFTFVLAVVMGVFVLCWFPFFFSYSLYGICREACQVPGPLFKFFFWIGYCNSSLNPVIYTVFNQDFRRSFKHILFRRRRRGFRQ

Structure (SMILES)	cell count [1]	inhibition [1]	inhibition [2]	nuclei count [2]	z-score [3, 10]	z-score [3, 11]	z-score [3, 12]	inhibition [4]	fluorescence slope [5]	NADPH fluorescence slope [6]	slope [7]	outcome [8]	inhibition [9]
COn1c(=S)[nH]c2ccccc2c1=O	454	0.3% (inactive)	-12.8% (inactive)	98.1%	-1.19	0.293	-0.609	3.5% (inactive)	-0.496 (inactive)	-7.7e-06 (inactive)	0.00619 (inactive)	inactive	1.26% (inactive)
COc1cccc(/C=C2/CN(C)CC3=C2OC(N)=C(C#N)C3c2cccc(OC)c2)c1 (stereo unspecified)	562	-0.3% (inactive)	-91.1% (inactive)	190%	1.7	-1.04	-1.64	-1.12% (inactive)	-0.289 (inactive)	4.6e-07 (inactive)	0.00546 (inactive)	inactive	3.47% (inactive)
COc1cccc(-c2nnc3sc(-c4ccc(Cl)cc4)nn23)c1	588	3.2% (inactive)	19.9% (inactive)	102%	0.426	-0.269	0.00297	-4.27% (inactive)	-0.385 (inactive)	-1.5e-05 (inactive)	0.00661 (inactive)	inactive	5.02% (inactive)
Cc1nc2c(c(=O)n1CC1CCCO1)c1nc3ccccc3nc1n2CCC(C)C (stereo unspecified)	327	-4.1% (inactive)	-30.1% (inactive)	177%	1.21	-0.55	1.04	-0.584% (inactive)	-0.381 (inactive)	-0.000104 (inactive)	0.00821 (inactive)	inactive	24.8% (inactive)
CCn1c(SC(C)C(=O)O)nc2sc3c(c2c1=O)CCC3 (stereo unspecified)	614	-11.3% (inactive)	46% (inactive)	108%	0.34	-0.588	-0.0983	-2.29% (inactive)	-0.401 (inactive)	-3.8e-05 (inactive)	0.0197 (active)	inactive	7.74% (inactive)
Nc1ncnc2nc(SCc3ccccc3)[nH]c12	352	2.1% (inactive)	-52.6% (inactive)	152%	-0.893	1.92	0.814	-7.01% (inactive)	-0.432 (inactive)	-0.00013 (inactive)	0.00504 (inactive)	inactive	8.96% (inactive)
Cc1cc(C)n(CC(=O)N2c3ccccc3Sc3ccccc32)n1	563	-0.4% (inactive)	-139% (inactive)	139%	0.655	0.867	-0.852	15.9% (inactive)	-0.508 (inactive)	-4.4e-05 (inactive)	0.00518 (inactive)	inactive	14.7% (inactive)
N/C(CCN1CCCCC1)=N/O	582	-29.9% (inactive)	25.5% (inactive)	169%	0.685	-0.291	-0.968	-4.27% (inactive)	-0.418 (inactive)	-9.2e-06 (inactive)	0.00552 (inactive)	inactive	12.2% (inactive)
Fc1ccc2[nH]c3c(N4CCN(Cc5ccc6c(c5)OCO6)CC4)ncnc3c2c1	523	-4.5% (inactive)	-93.3% (inactive)	169%	0.499	0.133	-0.391	-1.12% (inactive)	-0.311 (inactive)	3.2e-05 (inactive)	0.00448 (inactive)	inactive; toxic	58.4% (active)
CCN(CC)CCCn1c(C)cc2c(c1=O)C(c1ccc(OC)c(OC)c1OC)C(C#N)=C(N)O2 (stereo unspecified)	439	13.1% (inactive)	-23% (inactive)	134%	-1.55	-0.016	0.949	2.46% (inactive)	-0.389 (inactive)	-3.6e-05 (inactive)	0.0068 (inactive)	inactive	-3.45% (inactive)
COc1ccc(/C(O)=C2\C(=O)C(=O)N(CCN(C)C)C2c2cccc(OC)c2OC)cc1 (stereo unspecified)	614	-5.4% (inactive)	-56.5% (inactive)	192%	0.97	0.147	-0.253	9.61% (inactive)	-0.338 (inactive)	-2.9e-05 (inactive)	0.00479 (inactive)	inactive	-2.59% (inactive)
COc1ccc(C(C)=O)cc1CSCCC(=O)O	513	-1.6% (inactive)	-82.1% (inactive)	175%	1.45	-1.72	-4.2	-5.26% (inactive)	-0.349 (inactive)	1.8e-05 (inactive)	0.00434 (inactive)	inactive	0.764% (inactive)
CC1(C)CC(N(Cc2ccco2)C(=O)Cc2ccccc2)CCO1 (stereo unspecified)	535	12.5% (inactive)	-104% (inactive)	145%	-0.358	2.8	-0.796	3.5% (inactive)	-0.485 (inactive)	-3.2e-05 (inactive)	0.00539 (inactive)	inactive	6.62% (inactive)
COc1cc(C2CC(C(F)(F)F)n3ncc(C(=O)O)c3N2)cc(OC)c1OC (stereo unspecified)	515	-6.9% (inactive)	18.3% (inactive)	119%	-0.754	0.674	1.11	-2.07% (inactive)	-0.517 (inactive)	-9.9e-05 (inactive)	0.0046 (inactive)	inactive	-0.326% (inactive)
Cc1ccc2[nH]c3c(c2c1)CN(C(=O)CN1CCN(c2ccccn2)CC1)CC3	563	-9% (inactive)	-69.3% (inactive)	144%	-1.22	-0.583	-0.448	4.72% (inactive)	-0.453 (inactive)	-0.000143 (inactive)	0.00579 (inactive)	inactive	10.4% (inactive)
CCCCN(CCCC)c1nc2ccccc2nc1C(C#N)C(=O)NCCCOC (stereo unspecified)	382	-6.8% (inactive)	-187% (inactive)	156%	-0.742	0.7	0.633	-5.89% (inactive)	-0.0828 (active)	9.1e-06 (inactive)	0 (active)	inactive	5.14% (inactive)
O=C(CCC1CCCC1)N1CCC(N2CCN(c3ccccc3)CC2)CC1	411	-9.4% (inactive)	-188% (inactive)	140%	0.947	0.889	-0.837	9.39% (inactive)	-0.446 (inactive)	4.6e-06 (inactive)	0.00549 (inactive)	inactive	62.1% (active)
CN(C)CC(O)COc1cccc(OCC(O)CN(C)C)c1 (stereo unspecified)	433	-6.5% (inactive)	-137% (inactive)	155%	-1.38	-0.215	0.992	-7.28% (inactive)	-0.4 (inactive)	-4.2e-05 (inactive)	0.00531 (inactive)	inactive	-5.71% (inactive)
Cc1cc(C)n2c3c(c(C#N)c2n1)CC(C)(C)OC3	670	-7.2% (inactive)	55.6% (inactive)	131%	0.0106	-1.04	-0.0691	11.3% (inactive)	-0.327 (inactive)	2.8e-06 (inactive)	0.00519 (inactive)	inactive	14.5% (inactive)
CC(O)Cn1ccccc1=N (stereo unspecified)	352	-2% (inactive)	-146% (inactive)	105%	0.162	-0.0061	0.0768	-2.29% (inactive)	-0.293 (inactive)	7.7e-06 (inactive)	0.00523 (inactive)	inactive	21.9% (inactive)
Cc1ccnc(N2CCN(c3c4c(c(C#N)c5nc6ccccc6n35)CCC4)CC2)c1	585	-9% (inactive)	-90.1% (inactive)	135%	-0.195	1.1	0.491	15.9% (inactive)	-0.401 (inactive)	-2e-05 (inactive)	0.00557 (inactive)	inactive	-3.36% (inactive)
N#CC1(P(=O)(c2ccccc2)c2ccccc2)CC1	481	-10.9% (inactive)	-110% (inactive)	143%	-0.778	-0.637	-0.322	11.3% (inactive)	-0.546 (inactive)	-5.6e-05 (inactive)	0.00538 (inactive)	inactive	5.77% (inactive)
CCCc1[nH]nc2c1C(c1c(C)nn(-c3ccccc3)c1Cl)C(C#N)=C(N)O2 (stereo unspecified)	673	-3.2% (inactive)	-234% (inactive)	148%	1.26	0.14	-0.117	12.7% (inactive)	-0.399 (inactive)	-1.9e-06 (inactive)	0.00594 (inactive)	inactive	-5.65% (inactive)
CCCCc1ccc(NC(=O)CSC2=C(C#N)C(c3ccco3)C3=C(CCCC3=O)N2)cc1 (stereo unspecified)	384	-8% (inactive)	-114% (inactive)	151%	0.415	1.7	-0.943	7.42% (inactive)	-0.44 (inactive)	-9.7e-05 (inactive)	0.00706 (inactive)	inactive	-5.66% (inactive)
COCCCNC(=O)c1c(N)n(/N=C/c2cccs2)c2nc3ccccc3nc12	342	-11.1% (inactive)	4.6% (inactive)	125%	0.439	-0.623	-0.0865	17.4% (inactive)	-0.266 (inactive)	-5.1e-05 (inactive)	0.00731 (inactive)	inactive	24.1% (inactive)
CC1(C)Cc2c(c(N3CCOCC3)nc3snc(N)c23)CO1	554	-1.3% (inactive)	-78.1% (inactive)	140%	0.144	-0.616	0.222	1.48% (inactive)	-0.281 (inactive)	-1.1e-05 (inactive)	0.00566 (inactive)	inactive	22.3% (inactive)
N#CC1=C(C=Nc2ccccc2O)CCC1	643	-12.1% (inactive)	-13.8% (inactive)	163%	-1.7	-0.376	2.01	-8.95% (inactive)	-0.416 (inactive)	-6.1e-05 (inactive)	0.00456 (inactive)	inactive	11.8% (inactive)
